How the values were obtained:
[1] = target: 5-hydroxytryptamine receptor 2A (Homo sapiens, UniProt P28223); assay: Displacement of [3H]ketanserin from 5-hydroxytryptamine 2A receptor expressed in HEK 293 cells; type: cell-based, HEK293
Summary of the method: (§1)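 Human cloned receptors expressed in HEK 293 cells. Radioligands: [3H]5-HT for 5-HT2B, [3H]ketanserin for 5-HT2A, [3H]mesulergine for 5-HT2C. Each value is the mean of at least two determinations, each within 0.2 log unit of the mean.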

[2] = target: 5-hydroxytryptamine receptor 2B (Homo sapiens, UniProt P41595); assay: Displacement of [3H]5-HT from 5-hydroxytryptamine 2B receptor expressed in HEK 293 cells; type: cell-based, HEK293; summary of the method: as §1
Chain of 5-hydroxytryptamine receptor 2B (P41595 whole entry): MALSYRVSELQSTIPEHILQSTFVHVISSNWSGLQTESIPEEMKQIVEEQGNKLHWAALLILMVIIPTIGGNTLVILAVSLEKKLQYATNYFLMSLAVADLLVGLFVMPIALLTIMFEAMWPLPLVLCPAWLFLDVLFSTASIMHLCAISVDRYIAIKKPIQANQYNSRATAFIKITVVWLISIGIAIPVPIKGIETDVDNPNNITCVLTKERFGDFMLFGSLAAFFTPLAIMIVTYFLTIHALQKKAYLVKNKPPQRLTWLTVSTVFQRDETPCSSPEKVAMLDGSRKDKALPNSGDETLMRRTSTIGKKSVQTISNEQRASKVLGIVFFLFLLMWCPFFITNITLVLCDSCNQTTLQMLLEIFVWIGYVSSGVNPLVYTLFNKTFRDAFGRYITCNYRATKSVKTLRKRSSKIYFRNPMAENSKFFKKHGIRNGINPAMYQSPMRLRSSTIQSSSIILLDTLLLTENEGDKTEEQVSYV

[3] = target: Cytochrome P450 2D6 (Homo sapiens, UniProt P10635); assay: Inhibition of heterologously expressed human Cytochrome P450 2D6 at 10 uM; type: ADME
Chain of Cytochrome P450 2D6 (P10635 whole entry): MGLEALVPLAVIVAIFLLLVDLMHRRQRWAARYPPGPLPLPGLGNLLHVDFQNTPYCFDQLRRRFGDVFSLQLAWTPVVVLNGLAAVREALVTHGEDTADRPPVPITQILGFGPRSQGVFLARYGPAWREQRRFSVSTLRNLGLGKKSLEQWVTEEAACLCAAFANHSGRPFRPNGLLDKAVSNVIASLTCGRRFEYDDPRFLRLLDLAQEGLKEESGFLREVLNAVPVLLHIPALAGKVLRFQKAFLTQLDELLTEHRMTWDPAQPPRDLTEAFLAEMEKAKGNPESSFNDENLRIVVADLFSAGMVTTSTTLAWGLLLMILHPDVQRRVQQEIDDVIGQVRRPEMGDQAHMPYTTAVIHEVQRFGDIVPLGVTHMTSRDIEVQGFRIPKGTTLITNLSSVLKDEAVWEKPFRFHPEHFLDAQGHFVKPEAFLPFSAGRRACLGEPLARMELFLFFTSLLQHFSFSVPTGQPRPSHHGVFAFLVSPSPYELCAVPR

[4] = target: Cytochrome P450 2C19 (Homo sapiens) (UniProt P33261); assay: Inhibition of heterologously expressed human Cytochrome P450 2C19 at 100 uM
Chain of Cytochrome P450 2C19 (Homo sapiens) (P33261 whole entry, looked up): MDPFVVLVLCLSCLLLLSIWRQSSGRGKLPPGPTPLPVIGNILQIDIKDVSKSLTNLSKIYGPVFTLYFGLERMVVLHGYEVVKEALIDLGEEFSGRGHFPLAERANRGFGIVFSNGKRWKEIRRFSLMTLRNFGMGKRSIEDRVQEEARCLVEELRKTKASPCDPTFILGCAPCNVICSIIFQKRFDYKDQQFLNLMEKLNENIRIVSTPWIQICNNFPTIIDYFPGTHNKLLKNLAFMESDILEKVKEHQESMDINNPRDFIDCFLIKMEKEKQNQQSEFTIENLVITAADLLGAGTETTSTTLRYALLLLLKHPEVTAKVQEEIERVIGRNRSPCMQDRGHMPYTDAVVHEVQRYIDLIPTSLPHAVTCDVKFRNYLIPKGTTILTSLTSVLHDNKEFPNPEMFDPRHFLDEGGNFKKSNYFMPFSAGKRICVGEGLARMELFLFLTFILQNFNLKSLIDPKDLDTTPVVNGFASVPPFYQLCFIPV

[5] = tested on: Rattus norvegicus; assay: Mean dose required to reverse m-chlorophenyl-piperazine (mCPP) induced hypolocomotion (7 mg/kg ip administered 30 min pretest); type: functional; conditions: 0.5 h, read-out: ID50 (the source's name)
Summary of the method: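 Test compound given orally. Hypolocomotion was induced by mCPP, 7 mg/kg ip, 30 min pretest. The ID50 is the dose reversing hypolocomotion by 50%, reported as mean with confidence limits.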

[6] = target: Cytochrome P450 2C9 (Homo sapiens, UniProt P11712); assay: Inhibition of heterologously expressed human Cytochrome P450 2C9 at 100 uM; type: ADME
Chain of Cytochrome P450 2C9 (P11712 whole entry): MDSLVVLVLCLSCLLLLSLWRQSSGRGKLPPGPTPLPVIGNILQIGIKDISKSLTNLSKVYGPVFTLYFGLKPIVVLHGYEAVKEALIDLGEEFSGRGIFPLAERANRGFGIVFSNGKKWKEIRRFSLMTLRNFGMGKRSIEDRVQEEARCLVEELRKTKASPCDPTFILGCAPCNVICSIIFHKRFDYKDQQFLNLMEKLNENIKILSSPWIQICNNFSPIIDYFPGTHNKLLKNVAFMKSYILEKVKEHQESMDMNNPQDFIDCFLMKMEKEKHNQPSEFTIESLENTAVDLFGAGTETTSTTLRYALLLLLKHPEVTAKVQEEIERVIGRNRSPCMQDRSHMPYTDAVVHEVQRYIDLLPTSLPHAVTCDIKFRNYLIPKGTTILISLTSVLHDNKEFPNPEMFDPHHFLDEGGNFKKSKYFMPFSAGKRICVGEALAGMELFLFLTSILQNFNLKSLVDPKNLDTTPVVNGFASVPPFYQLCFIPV

[7] = target: T1, Cytochrome P450 1A2 (Homo sapiens, UniProt P05177); assay: Inhibition of heterologously expressed human Cytochrome P450 1A2 at 500 uM; type: ADME
T1 sequence (P05177 whole entry): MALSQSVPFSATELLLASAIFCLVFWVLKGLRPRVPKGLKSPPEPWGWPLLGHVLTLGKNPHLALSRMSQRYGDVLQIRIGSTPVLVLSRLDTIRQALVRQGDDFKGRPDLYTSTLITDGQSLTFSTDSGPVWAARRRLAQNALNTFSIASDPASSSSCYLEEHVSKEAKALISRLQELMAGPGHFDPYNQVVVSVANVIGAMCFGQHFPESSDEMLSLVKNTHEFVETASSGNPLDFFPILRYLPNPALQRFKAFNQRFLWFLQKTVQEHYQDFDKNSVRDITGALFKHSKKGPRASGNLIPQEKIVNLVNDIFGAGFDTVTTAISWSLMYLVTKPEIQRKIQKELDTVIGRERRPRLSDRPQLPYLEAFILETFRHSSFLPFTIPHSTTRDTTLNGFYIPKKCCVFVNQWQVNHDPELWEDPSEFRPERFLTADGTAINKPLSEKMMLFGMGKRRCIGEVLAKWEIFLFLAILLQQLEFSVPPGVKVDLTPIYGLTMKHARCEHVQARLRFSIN

[8] = target: T2, Cytochrome P450 3A4 (Homo sapiens, UniProt P08684); assay: Inhibition of heterologously expressed human Cytochrome P450 3A at 1 uM
T2 sequence (P08684 whole entry): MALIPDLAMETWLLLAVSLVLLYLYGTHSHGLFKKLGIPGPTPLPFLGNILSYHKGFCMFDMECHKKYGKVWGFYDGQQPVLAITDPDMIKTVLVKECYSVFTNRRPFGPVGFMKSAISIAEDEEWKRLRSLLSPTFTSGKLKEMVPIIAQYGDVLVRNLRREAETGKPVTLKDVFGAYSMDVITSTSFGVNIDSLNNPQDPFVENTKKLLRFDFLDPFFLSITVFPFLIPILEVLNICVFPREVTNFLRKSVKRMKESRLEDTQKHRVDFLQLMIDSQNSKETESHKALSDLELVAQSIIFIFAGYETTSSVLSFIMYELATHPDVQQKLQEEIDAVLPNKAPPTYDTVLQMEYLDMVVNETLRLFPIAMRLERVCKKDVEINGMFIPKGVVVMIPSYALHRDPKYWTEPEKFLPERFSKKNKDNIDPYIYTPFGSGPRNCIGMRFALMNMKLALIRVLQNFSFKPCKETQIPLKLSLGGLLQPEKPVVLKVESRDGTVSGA

[9] = target: T3, 5-hydroxytryptamine receptor 2C (Homo sapiens, UniProt P28335); assay: Displacement of [3H]mesulergine from 5-hydroxytryptamine 2C receptor expressed in HEK 293 cells; type: cell-based, HEK293; summary of the method: as §1
T3 sequence (P28335 whole entry): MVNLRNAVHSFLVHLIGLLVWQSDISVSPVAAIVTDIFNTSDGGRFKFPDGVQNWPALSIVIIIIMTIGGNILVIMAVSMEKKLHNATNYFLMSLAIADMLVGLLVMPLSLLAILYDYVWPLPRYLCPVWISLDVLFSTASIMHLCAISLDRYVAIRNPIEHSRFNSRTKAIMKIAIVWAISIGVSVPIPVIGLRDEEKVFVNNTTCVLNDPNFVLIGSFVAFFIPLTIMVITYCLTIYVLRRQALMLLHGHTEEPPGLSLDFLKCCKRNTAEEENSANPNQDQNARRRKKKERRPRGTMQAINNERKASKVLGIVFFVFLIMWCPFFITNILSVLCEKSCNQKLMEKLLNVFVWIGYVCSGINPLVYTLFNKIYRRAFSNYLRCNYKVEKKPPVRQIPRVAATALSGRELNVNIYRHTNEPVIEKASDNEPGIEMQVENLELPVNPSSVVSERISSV

[10] = target: Serotonin 2 receptors; 5-HT2a & 5-HT2c (Homo sapiens) (UniProt P28223+P28335); assay: Selectivity for 5-HT2C over 5-HT2A receptor; type: protein assay
Chain of Serotonin 2 receptors; 5-HT2a & 5-HT2c (Homo sapiens) (P28223 whole entry, looked up, one chain of several): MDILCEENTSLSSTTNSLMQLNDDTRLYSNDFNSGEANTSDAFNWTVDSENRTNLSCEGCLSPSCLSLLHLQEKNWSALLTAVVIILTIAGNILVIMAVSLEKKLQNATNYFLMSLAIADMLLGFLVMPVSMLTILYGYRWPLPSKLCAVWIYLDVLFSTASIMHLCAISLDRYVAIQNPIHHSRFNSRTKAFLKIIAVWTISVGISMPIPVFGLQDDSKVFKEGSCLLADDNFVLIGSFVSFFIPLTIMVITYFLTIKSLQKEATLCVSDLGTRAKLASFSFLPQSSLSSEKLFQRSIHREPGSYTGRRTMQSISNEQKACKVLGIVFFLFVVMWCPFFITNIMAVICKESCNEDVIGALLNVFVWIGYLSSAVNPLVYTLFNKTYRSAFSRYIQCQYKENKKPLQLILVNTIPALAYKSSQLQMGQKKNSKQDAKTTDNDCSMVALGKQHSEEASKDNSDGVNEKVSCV

[11] = target: Cytochrome P450 2C19 (Homo sapiens) (UniProt P33261); assay: Inhibition of heterologously expressed human Cytochrome P450 2C19 at 100 uM; remark: listed apart in the source
[12] = target: T2, Cytochrome P450 3A4; assay: Inhibition of heterologously expressed human Cytochrome P450 3A at 1 uM; type: ADME

Chain of 5-hydroxytryptamine receptor 2A (P28223 whole entry): as the sequence (P28223 whole entry, looked up, one chain of several) above

SMILES | Ki [1] [nM] | Ki [2] [nM] | IC50 [3] [nM] | IC50 [4] [nM] | ED50 [5] [mg/kg] | IC50 [6] [nM] | IC50 [7] [nM] | IC50 [8] [nM] | Ki [9] [nM] | Selectivity ratio [10] | IC50 [11] [nM] | IC50 [12] [nM]
Cn1ccc2cc3c(cc21)CCN3C(=O)Nc1cccnc1 | 2000 | 25.1 | 30000 | > 100000 | 5.5 | > 100000 | 50 | – | – | – | – | –
CSc1cc2c(cc1C(F)(F)F)N(C(=O)Nc1cccnc1)CC2 | 398 | 12.6 | 110 | – | 1.5 | > 100000 | 13 | > 100000 | 2.51 | – | – | –
CSc1cc2c(cc1Cl)N(C(=O)Nc1cccnc1)CC2 | 2510 | – | – | – | 10 | – | – | – | 6.31 | 420 | – | –
Cc1cc2c(cc1Cl)N(C(=O)Nc1ccc(Oc3cccnc3C)nc1)CC2 [SB-242084] | 158 | 100 | > 100000 | – | 2 | > 100000 | > 100000 | – | 1 | 160 | > 100000 | > 100000
Cc1cc2c(cc1Cl)N(C(=O)Nc1cccnc1)CC2 | 158 | – | – | – | 0.6 | – | – | – | 6.31 | 30 | – | –

From ChEMBL document CHEMBL1130195, “6-Chloro-5-methyl-1-[[2-[(2-methyl-3-pyridyl)oxy]-5-pyridyl]carbamoyl]- indoline (SB-242084): the first selective and brain penetrant 5-HT2C receptor antagonist” (J Med Chem, 1997)
